ChEMBL document CHEMBL4765369, “Optimal linker length for small molecule PROTACs that selectively target p38α and p38β for degradation” (Eur J Med Chem, 2020)
Active and inactive are the calls of the source. The rule behind the calls is not given here.

How the values were obtained:
[1] = target: T1, Protein cereblon/Mitogen-activated protein kinase 14 (Homo sapiens, UniProt Q16539+Q96SW2); assay: Protac activity at CRBN/p38alpha in human retina epithelial cells assessed as p38alpha degradation at 1 uM measured after 24 hrs by immunoblotting analysis; type: tissue-based; details: Epithelial cell
Target sequence in this assay (Q16539 2-360 limits assumed): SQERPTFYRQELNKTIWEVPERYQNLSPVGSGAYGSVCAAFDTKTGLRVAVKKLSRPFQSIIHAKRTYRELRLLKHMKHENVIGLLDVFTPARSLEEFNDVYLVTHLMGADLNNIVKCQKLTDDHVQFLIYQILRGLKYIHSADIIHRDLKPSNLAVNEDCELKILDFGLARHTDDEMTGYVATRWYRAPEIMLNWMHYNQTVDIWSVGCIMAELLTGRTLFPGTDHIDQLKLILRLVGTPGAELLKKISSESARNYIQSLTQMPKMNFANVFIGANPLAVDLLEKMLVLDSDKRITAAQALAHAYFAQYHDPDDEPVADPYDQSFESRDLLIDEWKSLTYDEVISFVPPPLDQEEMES
Target sequence in this assay (Q96SW2 whole entry partner): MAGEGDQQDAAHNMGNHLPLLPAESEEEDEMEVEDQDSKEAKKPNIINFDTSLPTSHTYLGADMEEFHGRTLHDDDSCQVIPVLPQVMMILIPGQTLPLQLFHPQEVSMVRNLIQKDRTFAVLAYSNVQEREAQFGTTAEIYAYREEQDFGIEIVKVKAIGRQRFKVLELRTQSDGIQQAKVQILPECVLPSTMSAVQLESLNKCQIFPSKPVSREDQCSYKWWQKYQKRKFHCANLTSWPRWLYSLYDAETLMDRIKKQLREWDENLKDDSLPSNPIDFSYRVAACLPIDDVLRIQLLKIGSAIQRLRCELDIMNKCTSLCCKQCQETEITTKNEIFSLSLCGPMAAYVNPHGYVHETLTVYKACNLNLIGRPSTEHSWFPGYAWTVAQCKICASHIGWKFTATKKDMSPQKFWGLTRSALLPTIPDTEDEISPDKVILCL

[2] = target: T2, Protein cereblon/Mitogen-activated protein kinase 11 (Homo sapiens, UniProt Q15759+Q96SW2); assay: Protac activity at CRBN/p38beta in human MDA-MB-231 cells assessed as p38beta degradation at 1 uM measured after 24 hrs by immunoblotting analysis; type: cell-based
Target sequence in this assay (Q15759 whole entry): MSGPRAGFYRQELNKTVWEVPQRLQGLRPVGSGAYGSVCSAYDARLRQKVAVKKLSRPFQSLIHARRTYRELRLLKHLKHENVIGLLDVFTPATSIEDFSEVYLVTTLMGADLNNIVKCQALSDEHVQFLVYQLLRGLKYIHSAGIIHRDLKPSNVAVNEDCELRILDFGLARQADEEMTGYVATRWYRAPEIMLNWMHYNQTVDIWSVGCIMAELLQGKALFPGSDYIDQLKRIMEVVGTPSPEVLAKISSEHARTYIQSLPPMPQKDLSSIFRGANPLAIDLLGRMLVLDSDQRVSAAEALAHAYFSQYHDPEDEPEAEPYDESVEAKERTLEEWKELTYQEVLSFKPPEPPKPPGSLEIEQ
Target sequence in this assay (Q96SW2 whole entry): as the sequence (Q96SW2 whole entry partner) above

[3] = target: T1, Protein cereblon/Mitogen-activated protein kinase 14; assay: Protac activity at CRBN/p38alpha in […] cells assessed as p38alpha degradation at 1 uM measured after 24 hrs by immunoblotting analysis; type: cell-based
Target sequence in this assay (Q16539 2-360 limits assumed): as the sequence (Q16539 2-360 limits assumed) above
Target sequence in this assay (Q96SW2 whole entry partner): as the sequence (Q96SW2 whole entry partner) above

[4] = target: T2, Protein cereblon/Mitogen-activated protein kinase 11; assay: Protac activity at CRBN/p38beta in human T47D cells assessed as p38beta degradation at 1 uM measured after 24 hrs by immunoblotting analysis; type: cell-based
Target sequence in this assay (Q15759 whole entry): as the sequence (Q15759 whole entry) above
Target sequence in this assay (Q96SW2 whole entry): as the sequence (Q96SW2 whole entry partner) above

[5] = Protac activity at CRBN/p38alpha in mouse bone marrow derived macrophages assessed as p38alpha degradation at 1 uM measured after 24 hrs by immunoblotting analysis; details: Macrophage
[6] = target: T2, Protein cereblon/Mitogen-activated protein kinase 11; assay: Protac activity at CRBN/p38beta in human retina epithelial cells assessed as p38beta degradation at 1 uM measured after 24 hrs by immunoblotting analysis; type: tissue-based; details: Epithelial cell
Target sequence in this assay (Q15759 whole entry, looked up): as the sequence (Q15759 whole entry) above
Target sequence in this assay (Q96SW2 whole entry, looked up): as the sequence (Q96SW2 whole entry partner) above

[7] = Induction of change in p38alpha protein expression in human MDA-MB-231 cells at 1 uM incubated for 16 hrs by mass spectrometry based proteomic analysis; type: cell-based; details: mda-mb-231, 16 h
Outline: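 MDA-MB-231 cells SILAC-labelled to ≥95% in arginine/lysine-free DMEM-F12 with 2% dialysed FBS; heavy cells got compound, light cells got DMSO, 16 h. Lysis in 4% SDS, 0.1 M DTT, Tris pH 7.6; FASP trypsin digestion overnight at 37 °C; nano-LC C18 MS/MS with 300 min run; protein-level heavy/light change.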

[8] = target: T2, Protein cereblon/Mitogen-activated protein kinase 11; assay: Protac activity at CRBN/p38beta in […] cells assessed as p38beta degradation at 1 uM measured after 24 hrs by immunoblotting analysis; type: cell-based
Target sequence in this assay (Q15759 whole entry, looked up): as the sequence (Q15759 whole entry) above
Target sequence in this assay (Q96SW2 whole entry, looked up): as the sequence (Q96SW2 whole entry partner) above

[9] = target: T1, Protein cereblon/Mitogen-activated protein kinase 14; assay: Protac activity at CRBN/p38alpha in human T47D cells assessed as p38alpha degradation measured after 24 hrs by immunoblotting analysis; type: cell-based
Outline: (§1)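 T47D and MDA-MB-231 cells treated with a concentration series for 24 h; lysates immunoblotted for p38α. p38α/tubulin band ratio normalised to untreated cells; DC50 (conc. giving 50% degradation) fitted from biological duplicates.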
Target sequence in this assay (Q16539 whole entry): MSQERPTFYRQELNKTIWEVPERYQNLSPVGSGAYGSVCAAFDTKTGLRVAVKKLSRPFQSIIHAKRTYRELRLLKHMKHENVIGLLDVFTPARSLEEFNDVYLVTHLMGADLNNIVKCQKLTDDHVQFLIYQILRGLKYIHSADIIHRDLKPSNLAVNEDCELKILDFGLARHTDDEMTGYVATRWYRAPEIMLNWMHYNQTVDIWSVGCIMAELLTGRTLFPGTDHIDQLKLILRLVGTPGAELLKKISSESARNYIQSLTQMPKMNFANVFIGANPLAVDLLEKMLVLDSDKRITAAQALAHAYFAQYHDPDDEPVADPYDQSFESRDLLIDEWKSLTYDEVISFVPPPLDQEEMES
Target sequence in this assay (Q96SW2 whole entry): as the sequence (Q96SW2 whole entry partner) above

[10] = target: T1, Protein cereblon/Mitogen-activated protein kinase 14; assay: Protac activity at CRBN/p38alpha in human MDA-MB-231 cells assessed as p38alpha degradation measured after 24 hrs by immunoblotting analysis; type: cell-based; outline: as §1
Target sequence in this assay (Q16539 whole entry): as the sequence (Q16539 whole entry) above
Target sequence in this assay (Q96SW2 whole entry): as the sequence (Q96SW2 whole entry partner) above

[11] = Protac activity at CRBN/p38beta in mouse bone marrow derived macrophages assessed as p38beta degradation at 1 uM measured after 24 hrs by immunoblotting analysis; details: Macrophage
[12] = target: T1, Protein cereblon/Mitogen-activated protein kinase 14; assay: Protac activity at CRBN/p38alpha in human T47D cells assessed as p38alpha degradation at 10 uM measured after 24 hrs by immunoblotting analysis; type: cell-based
Outline: (§2)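 BBL358 or T47D cells given compound 10 µM for 24 h. RIPA lysates run on SDS-PAGE and immunoblotted for p38α. Odyssey infrared band intensities give p38α/tubulin ratio, normalised to untreated cells and reported as % degradation. Mean ±SEM with n=2 or more (one set: n=2 BBL358, n=1 T47D).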
Target sequence in this assay (Q16539 2-360 limits assumed): as the sequence (Q16539 2-360 limits assumed) above
Target sequence in this assay (Q96SW2 whole entry partner): as the sequence (Q96SW2 whole entry partner) above

[13] = target: T1, Protein cereblon/Mitogen-activated protein kinase 14; assay: Protac activity at CRBN/p38alpha in human MDA-MB-231 cells assessed as reduction in UV-induced MK2 phosphorylation at 1 uM after 48 hrs by immunoblotting analysis; type: cell-based
Outline: (§3)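 MDA-MB-231 cells pre-incubated with compound, then p38α pathway stimulated with UV at 30 J/m2; PH797804 reference at 2 µM. Lysates immunoblotted for phospho-MK2. Cells grown in DMEM with 10% FBS at 37 °C, 5% CO2.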
Target sequence in this assay (Q16539 2-360 limits assumed): as the sequence (Q16539 2-360 limits assumed) above
Target sequence in this assay (Q96SW2 whole entry partner): as the sequence (Q96SW2 whole entry partner) above

[14] = target: T1, Protein cereblon/Mitogen-activated protein kinase 14; assay: Protac activity at CRBN/p38alpha in human MDA-MB-231 cells assessed as reduction in UV-induced MK2 phosphorylation at 1 uM after 24 hrs by immunoblotting analysis; type: cell-based; outline: as §3
Target sequence in this assay (Q16539 2-360 limits assumed): as the sequence (Q16539 2-360 limits assumed) above
Target sequence in this assay (Q96SW2 whole entry partner): as the sequence (Q96SW2 whole entry partner) above

[15] = target: T1, Protein cereblon/Mitogen-activated protein kinase 14; assay: Protac activity at CRBN/p38alpha in human BBL358 cells assessed as p38alpha degradation at 10 uM measured after 24 hrs by immunoblotting analysis; type: cell-based; outline: as §2
Target sequence in this assay (Q16539 2-360 limits assumed): as the sequence (Q16539 2-360 limits assumed) above
Target sequence in this assay (Q96SW2 whole entry partner): as the sequence (Q96SW2 whole entry partner) above

[16] = target: T1, Protein cereblon/Mitogen-activated protein kinase 14; assay: Protac activity at CRBN/p38alpha in human T47D cells assessed as p38alpha degradation at 1 uM measured after 24 hrs by immunoblotting analysis; type: cell-based
Outline: (§4)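 MDA-MB-231 and T47D cells exposed 24 h to 1 µM; N-methylated imide analogues tested alongside. RIPA lysates immunoblotted for p38α, intensities quantified from infrared imaging.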

[17] = target: T1, Protein cereblon/Mitogen-activated protein kinase 14; assay: Protac activity at CRBN/p38alpha in human MDA-MB-231 cells assessed as p38alpha degradation at 1 uM measured after 24 hrs by immunoblotting analysis; type: cell-based; outline: as §4

Row | Compound | Activity [12] | Activity [15] | also measured
1 | Cc1ccc(C(=O)NCCCCc2cn(CCCC(=O)NCCCCNc3cccc4c3C(=O)N(C3CCC(=O)NC3=O)C4=O)nn2)cc1-n1c(C)cc(OCc2ccc(F)cc2F)c(Br)c1=O (centres undefined) | 89% | 84% | Activity [1]: Active; DC50 [2]: 0.0489 µM; Activity [3]: Active; DC50 [4]: 0.0485 µM; Activity [5]: Active; Activity [6]: Active; Activity [7]: Active; Activity [8]: Active; DC50 [9]: 0.024 µM; DC50 [10]: 0.0272 µM; Activity [11]: Active; Activity [13]: Active; Activity [14]: Active
2 | Cc1ccc(C(=O)NCCCCc2cn(CCCC(=O)NCCCCNc3cccc4c3C(=O)N(C3CCC(=O)N(C)C3=O)C4=O)nn2)cc1-n1c(C)cc(OCc2ccc(F)cc2F)c(Br)c1=O (centres undefined) |  |  | Activity [16]: inactive; Activity [17]: inactive; Activity [14]: inactive
3 | Cc1ccc(C(=O)NCCCCc2cn(CC[C@H](N)C(=O)NCCCCNc3cccc4c3C(=O)N(C3CCC(=O)NC3=O)C4=O)nn2)cc1-n1c(C)cc(OCc2ccc(F)cc2F)c(Br)c1=O (some centres undefined) | 4% |  | 
4 | C=C1c2cccc(NCCCCCCNC(=O)CCCn3cc(CCCCNC(=O)c4ccc(C)c(-n5c(C)cc(OCc6ccc(F)cc6F)c(Br)c5=O)c4)nn3)c2C(=O)N1C1CCC(=O)N(C)C1=O (centres undefined) |  |  | Activity [16]: inactive; Activity [17]: inactive; Activity [14]: inactive
5 | Cc1ccc(C(=O)NCCc2cn(CCCC(=O)NCCCNc3cccc4c3C(=O)N(C3CCC(=O)NC3=O)C4=O)nn2)cc1-n1c(C)cc(OCc2ccc(F)cc2F)c(Br)c1=O (centres undefined) | 42% | 36% | 
6 | Cc1ccc(C(=O)NCCCc2cn(CCCC(=O)NCCCNc3cccc4c3C(=O)N(C3CCC(=O)NC3=O)C4=O)nn2)cc1-n1c(C)cc(OCc2ccc(F)cc2F)c(Br)c1=O (centres undefined) | 68% | 60% | 
7 | Cc1ccc(C(=O)NCCCCc2cn(CCCC(=O)NCCOCCOCCNc3cccc4c3C(=O)N(C3CCC(=O)NC3=O)C4=O)nn2)cc1-n1c(C)cc(OCc2ccc(F)cc2F)c(Br)c1=O (centres undefined) | 85% | 79% | 
8 | Cc1ccc(C(=O)NCCc2cn(CCCC(=O)NCCNc3cccc4c3C(=O)N(C3CCC(=O)NC3=O)C4=O)nn2)cc1-n1c(C)cc(OCc2ccc(F)cc2F)c(Br)c1=O (centres undefined) | 8% |  | 
9 | Cc1ccc(C(=O)NCCCc2cn(CCCC(=O)NCCCCNc3cccc4c3C(=O)N(C3CCC(=O)NC3=O)C4=O)nn2)cc1-n1c(C)cc(OCc2ccc(F)cc2F)c(Br)c1=O (centres undefined) | 91% | 84% | 
10 | Cc1ccc(C(=O)NCCCCNC(=O)c2ccc3c(c2)C(=O)N(C2CCC(=O)NC2=O)C3=O)cc1-n1c(C)cc(OCc2ccc(F)cc2F)c(Br)c1=O (centres undefined) |  | 40% | 
11 | Cc1ccc(C(=O)NCCCCc2cn(CCCC(=O)NCCOCCOCCNc3cccc4c3C(=O)N(C3CCC(=O)N(Cc5ccccc5[N+](=O)[O-])C3=O)C4=O)nn2)cc1-n1c(C)cc(OCc2ccc(F)cc2F)c(Br)c1=O (centres undefined) | 20% | 3% | 
12 | Cc1ccc(C(=O)NCCCCc2cn(CCCC(=O)NCCCNc3cccc4c3C(=O)N(C3CCC(=O)NC3=O)C4=O)nn2)cc1-n1c(C)cc(OCc2ccc(F)cc2F)c(Br)c1=O (centres undefined) | 87% | 74% | 
13 | Cc1ccc(C(=O)NCCc2cn(CCCC(=O)NCCCCNc3cccc4c3C(=O)N(C3CCC(=O)NC3=O)C4=O)nn2)cc1-n1c(C)cc(OCc2ccc(F)cc2F)c(Br)c1=O (centres undefined) | 25% | 40% | 
14 | Cc1ccc(C(=O)NCCCCc2cn(CCCC(=O)NCCOCCOCCNC(=O)c3ccc4c(c3)C(=O)N(C3CCC(=O)N(Cc5ccccc5[N+](=O)[O-])C3=O)C4=O)nn2)cc1-n1c(C)cc(OCc2ccc(F)cc2F)c(Br)c1=O (centres undefined) | 76% | 0.5% | 
15 | Cc1ccc(C(=O)NCCOCCOCCNC(=O)c2ccc3c(c2)C(=O)N(C2CCC(=O)NC2=O)C3=O)cc1-n1c(C)cc(OCc2ccc(F)cc2F)c(Br)c1=O (centres undefined) |  | 55% | 
16 | Cc1ccc(C(=O)NCCOCCOCCNc2cccc3c2C(=O)N(C2CCC(=O)NC2=O)C3=O)cc1-n1c(C)cc(OCc2ccc(F)cc2F)c(Br)c1=O (centres undefined) |  | 60% | 
17 | Cc1ccc(C(=O)NCCCCc2cn(CCCC(=O)NCCNc3cccc4c3C(=O)N(C3CCC(=O)NC3=O)C4=O)nn2)cc1-n1c(C)cc(OCc2ccc(F)cc2F)c(Br)c1=O (centres undefined) | 40% | 12% | 

The next lines start with results.

Row | Activity [12] | Activity [15] | Compound | also measured
18 | 16% | 47% | C=C1c2cccc(NCCCCCNC(=O)CCCn3cc(CCCCNC(=O)c4ccc(C)c(-n5c(C)cc(OCc6ccc(F)cc6F)c(Br)c5=O)c4)nn3)c2C(=O)N1C1CCC(=O)NC1=O (centres undefined) | 
19 | 47% | 67% | Cc1ccc(C(=O)NCCCCc2cn(CCCC(=O)NCCCCCCNc3cccc4c3C(=O)N(C3CCC(=O)NC3=O)C4=O)nn2)cc1-n1c(C)cc(OCc2ccc(F)cc2F)c(Br)c1=O (centres undefined) | 
20 | 93% | 81% | Cc1ccc(C(=O)NCCCCc2cn(CC[C@H](NC(=O)OC(C)(C)C)C(=O)NCCCCNc3cccc4c3C(=O)N(C3CCC(=O)NC3=O)C4=O)nn2)cc1-n1c(C)cc(OCc2ccc(F)cc2F)c(Br)c1=O (some centres undefined) | 
21 | 41% | 92% | Cc1ccc(C(=O)NCCCCc2cn(CCOCCOCCOCCOCCNc3cccc4c3C(=O)N(C3CCC(=O)NC3=O)C4=O)nn2)cc1-n1c(C)cc(OCc2ccc(F)cc2F)c(Br)c1=O (centres undefined) | 
22 | 20% | 82% | Cc1ccc(C(=O)NCCOCCOCCOCCOCCOCCOCCNc2cccc3c2C(=O)N(C2CCC(=O)NC2=O)C3=O)cc1-n1c(C)cc(OCc2ccc(F)cc2F)c(Br)c1=O (centres undefined) | 
23 | 82% | 77% | Cc1ccc(C(=O)NCCCCc2cn(CCCC(=O)NCCCCCNc3cccc4c3C(=O)N(C3CCC(=O)NC3=O)C4=O)nn2)cc1-n1c(C)cc(OCc2ccc(F)cc2F)c(Br)c1=O (centres undefined) | 
24 | 26% | 78% | Cc1ccc(C(=O)NCCCCc2cn(CCOCCOCCOCCNc3cccc4c3C(=O)N(C3CCC(=O)NC3=O)C4=O)nn2)cc1-n1c(C)cc(OCc2ccc(F)cc2F)c(Br)c1=O (centres undefined) | 
25 |  | 8% | Cc1ccc(C(=O)NCCCCNc2cccc3c2C(=O)N(C2CCC(=O)NC2=O)C3=O)cc1-n1c(C)cc(OCc2ccc(F)cc2F)c(Br)c1=O (centres undefined) | 
